Only some compounds are listed: those with a hit (about 2.8% of all), similar ones and a draw of the others.
ASAP1 inh: ASAP1 ArfGAP inhibition | AID 624377 | Q9ULH1 | ASAP1-stimulated ARF1 GTP hydrolysis, GDP FP detection | 0.19% of 360,000 active | inhibition, % at 16.5 µM; in the data active = inhibition above about 25%;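 note: 0% = vehicle with enzyme and substrate and 100% = no enzyme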
pPAFAH FP inh: inhibitors of human plasma PAF acetylhydrolase (pPAFAH). AID 463082. inhibition, % at 3.39 µM. 1.5% of 330,000 active. recombinant pPAFAH, FP-rhodamine probe fluorescence polarization;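 active = inhibition above the mean inhibition across the screen plus 3 SD, cut at about 25% in these data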;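 note: inhibitors block binding of the rhodamine activity-based probe so polarization drops; 0% = enzyme with DMSO and 100% = wells lacking pPAFAH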
Target sequence (Q13093 whole entry, looked up): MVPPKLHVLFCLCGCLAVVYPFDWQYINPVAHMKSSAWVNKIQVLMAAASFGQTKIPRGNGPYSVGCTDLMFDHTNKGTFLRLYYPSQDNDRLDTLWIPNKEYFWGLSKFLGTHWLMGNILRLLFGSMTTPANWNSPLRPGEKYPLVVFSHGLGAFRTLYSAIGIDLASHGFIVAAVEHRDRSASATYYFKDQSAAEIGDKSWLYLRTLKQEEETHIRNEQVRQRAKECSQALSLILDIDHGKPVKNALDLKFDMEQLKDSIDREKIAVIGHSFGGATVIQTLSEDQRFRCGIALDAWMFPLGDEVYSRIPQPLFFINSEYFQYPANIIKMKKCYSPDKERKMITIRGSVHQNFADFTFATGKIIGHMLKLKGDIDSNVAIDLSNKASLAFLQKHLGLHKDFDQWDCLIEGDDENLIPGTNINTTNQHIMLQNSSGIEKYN
PAFAH2 FP inh: inhibitors of human PAFAH2; Q99487; recombinant PAFAH2, FP-rhodamine activity probe, fluorescence polarization; inhibition, % at 3.39 µM; 0.99% of 340,000 active; AID 492956;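 active = inhibition above the mean over all tested compounds plus 3 SD, cut at about 30% in these data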;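 note: inhibitors block probe labeling of enzyme so polarization drops; 0% = enzyme with DMSO and 100% = wells lacking PAFAH2 protein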
ARFGAP1 inh: inhibitors of rat ARFGAP1; 0.26% of 360,000 active; inhibition, % at 16.5 µM; Q62848; Arfgap1-stimulated ARF1 GTP hydrolysis, GDP FP detection;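 active = inhibition above a per-plate limit, mean inhibition of low control wells plus 3 SD, cut at about 25% in these data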;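 note: 0% = DMSO wells with enzyme and 100% = wells lacking Arfgap1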
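Replicates: Single well per compound | Assay system: Truncated rat Arfgap1 GAP domain | Control set: No-Arfgap1 wells (100%) versus DMSO full-reaction wells (0%) | Times: Enzyme reaction 120 min at 25 °C after 20 min preincubation | Reagent: Human ARF1(Δ1-17)-GTP substrate | Measured by: Tracer-displacement fluorescence polarization with EDTA stop, 620/688 nm | Measure: Percent inhibition of Arfgap1-stimulated GTP hydrolysis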
PAFAH1B2 inh: PAFAH1B2 (human) inhibition; AID 492953; 1.2% of 340,000 active; P68402; inhibition, % at 3.39 µM; recombinant PAFAH1B2, FP-rhodamine activity probe, fluorescence polarization;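 active = inhibition above the mean of all tested compounds plus 3 SD, cut at about 24% in these data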;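 note: 0% = enzyme with DMSO and 100% = wells lacking PAFAH1B2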
PAFAH1B3 inh: blocks human PAF acetylhydrolase 1B catalytic subunit 3; 0.28% of 340,000 active; inhibition, % at 3.39 µM; recombinant PAFAH1B3, FP-rhodamine probe, fluorescence polarization; AID 492972; Q15102;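 active = inhibition above the screen-wide average of all tested compounds plus 3 SD, cut at about 25% in these data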;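 note: 0% = enzyme with DMSO only and 100% = wells lacking PAFAH1B3 protein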
Target sequence (Q15102 whole entry, looked up): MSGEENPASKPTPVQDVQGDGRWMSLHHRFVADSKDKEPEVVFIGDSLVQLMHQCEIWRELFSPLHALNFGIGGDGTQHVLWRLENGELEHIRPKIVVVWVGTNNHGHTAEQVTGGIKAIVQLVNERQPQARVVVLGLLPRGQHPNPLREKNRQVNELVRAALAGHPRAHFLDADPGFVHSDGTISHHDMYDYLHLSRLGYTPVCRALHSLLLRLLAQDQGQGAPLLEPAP
* marks the source's active call; other numbers are inactive results; x = not tested or not shown.

SMILES | ASAP1 inh | pPAFAH FP inh | PAFAH2 FP inh | ARFGAP1 inh | PAFAH1B2 inh | PAFAH1B3 inh
Cc1cc(F)ccc1C(O)c1ncc(-c2ccc(Oc3ccccc3)cc2)[nH]1 (stereo unspecified) | -0.8 | x | x | 14.4 | x | x
COc1ccc([C@@H]2CC=C(C(=O)O)[C@H](c3ccccc3)N2S(=O)(=O)c2ccc(C)cc2)cc1OC | -2.4 | -0.7 | 0.1 | -0.3 | 5.0 | 7.2
COc1ccc(NS(=O)(=O)c2cccc(C(=O)OCC(=O)c3c(N)n(C)c(=O)n(C)c3=O)c2)cc1 | -4.0 | 29.2* | 8.7 | -11.7 | 1.9 | 1.6
CCn1c(CSCc2ccc(F)cc2)nnc1SCC(=O)NCc1ccccc1 | 1.6 | 4.2 | -0.3 | -12.8 | 29.9* | 2.2
CSc1nc(O)c(/C=C2\C=Nc3ccccc32)[nH]1 | 7.9 | 4.8 | -6.6 | 3.7 | 4.6 | 3.5
O=C(C[C@@H]1C/C=C\C[C@@H](Cc2ccc(F)cc2)C(=O)OC[C@@H]2CCCN2C1=O)NCCO | 3.1 | 0.1 | 2.6 | -3.8 | 47.3* | 3.6
CCOc1ccc(-n2cc(-c3ccccc3)c3c(=O)[nH]cnc32)cc1 | 7.1 | 15.7 | -0.4 | 2.9 | 2.3 | 5.7
NNC(=O)c1cc(NS(=O)(=O)c2cccs2)cc(NS(=O)(=O)c2cccs2)c1 | -5.6 | 29.4* | 17.1 | -1.8 | 15.0 | 21.3
O=[N+]([O-])c1ccccc1N/N=C/c1c[nH]c2ccccc12 | 7.8 | 25.2* | 8.7 | 5.6 | 3.9 | 12.1
O=c1oc(-c2cccs2)nc2ccc(Cl)cc12 | 9.2 | -5.3 | 6.5 | -15.9 | 2.5 | -1.8
Cc1nc2cc(NC(=O)C3(C)CCCN(C(C)C)C3)ccc2o1 (stereo unspecified) | -0.1 | x | x | -6.0 | x | x
COc1ccc(C2CC(=O)C(c3cccc(C)c3)=CN2Cc2ccccc2)cc1 (stereo unspecified) | 14.4 | x | x | -1.1 | x | x
Cc1ccc(N2CSC3=C(C#N)C(c4cccs4)CC(=O)N3C2)cc1 (stereo unspecified) | 3.7 | 24.7* | 11.9 | -19.4 | 2.6 | 12.2
O=C1C(=O)N(CNc2ccccn2)c2ccccc21 | 2.4 | 28.6* | 8.7 | 5.3 | 2.2 | 3.7
O=C(NNC(=S)Nc1cccc(C(F)(F)F)c1)c1ccc(Cl)cc1Cl | 14.8 | 24.8* | 4.3 | -1.9 | 13.1 | 12.6
CN(CC(=O)Nc1c(Cl)cccc1Cl)C(=O)CNC(=O)c1ccco1 | 6.1 | -0.6 | 7.5 | -11.9 | -2.8 | 6.5
CCN(Cc1cccs1)C(=O)CN1C(=O)NC(c2ccccc2)(c2ccccc2)C1=O | -0.2 | 0.5 | 4.1 | -10.1 | -1.5 | 11.2
N=C1/C(=C/c2ccc(OCc3ccccc3)cc2)C(=O)N=C2SC(CC(=O)N3CCOCC3)=NN12 | 4.7 | 8.9 | -2.2 | 6.7 | 27.8* | -2.4
Cc1ccc(SCC2(O)CCN(C(=O)c3ccc(Cl)cc3)CC2)cc1 | -0.7 | 28.4* | -1.9 | 2.2 | 5.8 | -1.8
Cc1ccc([C@H]2C(C(=O)O)=CC[C@@H](c3cccs3)N2S(=O)(=O)c2ccc(C)cc2)cc1 | 5.2 | -0.2 | 7.0 | -3.8 | 27.0* | 0.3
Cc1ccc(SCCC(=O)NCCSCc2ccccc2C)cc1 | 5.9 | 4.0 | -1.3 | 0.5 | 42.0* | 2.0
CCn1c(CSc2nnc(-c3ccncc3)n2C)nc2cc(C(=O)O)ccc21 | -12.0 | 25.9* | 48.9* | -32.2 | 36.5* | 36.2*
O=C1C2CCCCN2C(=O)N1CCCN1CCN(c2ccc(F)cc2)CC1 (stereo unspecified) | x | 4.6 | 0.0 | x | 5.2 | 6.8
CCOC(=O)CCCCCC(=O)Nc1ccc2c(c1)C(=O)N([C@H](C)CO)C[C@@H](C)[C@@H](CN(C)C(=O)CCC(F)(F)F)OCCCC[C@H](C)O2 | 2.4 | x | x | 7.2 | x | x
Cc1cccc(-n2cc(-c3ccccc3)c3c(=O)[nH]cnc32)c1 | -14.6 | 29.9* | 4.3 | -7.0 | -4.0 | 7.1
SMILES | ASAP1 inh | pPAFAH FP inh | PAFAH2 FP inh | ARFGAP1 inh | PAFAH1B2 inh | PAFAH1B3 inh
COc1cc(C(c2c(C(=O)O)[nH]c3ccccc23)c2c(C(=O)O)[nH]c3ccccc23)ccc1OCc1ccccc1 | -21.6 | 17.9 | 25.7 | -38.0 | 57.3* | 7.8
CC1=C/C(=C\c2ccc3c(c2)OCO3)C(=O)S1 | -7.9 | 20.0 | 2.5 | -17.9 | -5.3 | 4.2
COc1ccc(CNC(=O)COC(=O)CCC2CCCCC2)cc1 | 6.1 | 30.7* | 9.7 | -13.7 | 2.9 | 6.1
O=C(COC(=O)/C=C/c1ccc([N+](=O)[O-])cc1)NC(=O)NC1CCCCC1 | 13.0 | 6.3 | 3.6 | -2.3 | 3.1 | -2.0
O=C1c2ccccc2[C@@H]2Cc3csc[n+]3[C@H]12 | -1.4 | x | x | -1.2 | x | x
C[C@H](CO)N1C[C@H](C)[C@H](CN(C)CC2CCCCC2)Oc2ccc(NS(=O)(=O)c3ccc(F)cc3)cc2CC1=O | 15.8 | 29.9* | 4.8 | 5.1 | 3.5 | 10.8
Cc1cccc(NC(=S)NCCSc2ccc(Cl)cc2)c1 | 3.6 | 3.9 | 3.3 | -2.0 | 27.6* | -3.6
CC(C)(C)c1ccc(C(CC(=O)O)NC(=O)C23CC4CC(CC(C4)C2)C3)cc1 (stereo unspecified) | 13.6 | 31.1* | 10.4 | 0.2 | 25.5* | -6.6
O=C(O)CCCN1C(=O)C2C3CC(C2C1=O)C1C(c2ccccc2)c2sc(=O)[nH]c2SC31 (stereo unspecified) | 11.6 | 4.1 | -3.3 | 6.0 | 81.1* | 2.0
Cc1ccc(S(=O)(=O)N(C)CC(=O)Nc2cccnc2)cc1 | 10.3 | 2.4 | 9.1 | 8.6 | 8.9 | -3.4
CC(C)Cn1cc(-c2cccc3nccn23)cn1 | 1.4 | x | x | 2.4 | x | x
CC(Sc1n[nH]c(N)n1)C(=O)C12CC3CC(CC(C3)C1)C2 (stereo unspecified) | -7.0 | -3.7 | 8.4 | 0.9 | 27.1* | 3.1
N#Cc1c(Nc2cccc(F)c2)sc2c(O)cc(=O)[nH]c12 | -10.4 | 25.1* | x | 2.8 | x | x
O=C1OC(C(=O)Nc2ccccc2)Cc2ccccc21 (stereo unspecified) | 6.7 | 24.9* | 49.2* | -2.1 | 2.1 | 5.5
O=C(CSc1n[nH]c(=O)[nH]c1=O)c1ccc(Cl)cc1Cl | -1.3 | 0.3 | 1.5 | 6.6 | 29.7* | 6.8
O=C(Nc1cccc(OC(F)(F)F)c1)C1Cc2c(-c3ccco3)ccnc2O1 (stereo unspecified) | 2.1 | x | x | 9.8 | x | x
Cc1c2ccccc2cc[n+]1CCCS(=O)(=O)[O-] | -2.0 | 2.5 | -6.1 | -9.2 | -4.2 | 5.7
Cc1ccc(NS(=O)(=O)c2cc([N+](=O)[O-])ccc2NNC(=S)Nc2cc(C)ccc2C)c(C)c1 | 14.3 | 23.3 | 16.6 | 6.9 | 1.9 | 3.5
Cc1cc(F)ccc1-c1cc(C(=O)NC(C)C)[nH]n1 | 5.4 | x | x | 4.9 | x | x
O=C(Nc1ccc(Cl)cc1)Nc1ccccc1NS(=O)(=O)c1cccs1 | 4.0 | 16.9 | 1.0 | -2.5 | 26.5* | 10.1
CC1(C(=O)Nc2cccc(Oc3ccccc3)c2)CCN1Cc1cc2ccccc2o1 (stereo unspecified) | -15.3 | x | x | -4.6 | x | x
Cc1ncsc1C(=O)N1CCCC(C(=O)c2ccc3ccccc3c2)C1 (stereo unspecified) | 6.1 | 0.3 | -2.5 | 15.1 | -2.3 | -1.2
